Test results from ChEMBL document CHEMBL2202989, “New adamantane phenylalkylamines with σ-receptor binding affinity and anticancer activity, associated with putative antagonism of neuropathic pain” (J Med Chem, 2012).
The source made the active and inactive calls. The calls are words filed in the database; no cut-off is given here.

Legend:
IGROV-1 [1] = experiment: Cell cycle arrest in human IGROV1 cells assessed as accumulation at >G2/M phase at 15 uM after 24 hrs using propidium iodide staining by FACS analysis (reference value: 21 %); format: functional
Outline: (§1)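 Cells were plated 24 h before treatment and exposed for 24 h at final 0.5, 5, 15 and 50 μM in 0.5% DMSO, against vehicle-treated controls. Cells were then trypsinised and fixed in cold ethanol for 3 h at 4 °C. They were stained in a mix of RNase (200 μg/mL) and PI (1 mg/mL) for 45 min at room temperature in the dark. Flow cytometry used 488 nm excitation and 10 000 gated cells. Phase percentages were assigned from DNA content.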

PC-3 [2] = experiment: Antitumor activity against human PC3 cells xenografted in SCID mouse assessed as bone metastasis at 55 mg/kg, ip administered 5 consecutive days in a week for two cycles measured after 2 cycles relative to control; format: functional; conditions: route intraperitoneal
Outline: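 PC3 xenografts were grown in SCID mice (10^6 cells per inoculum), 14 mice (28 tumors) per group, dosed ip from about 100 mm3. The test agent was given in 5% Tween 80; paclitaxel was given in Cremophor diluted in saline, with a vehicle of 1:1 ethanol/Cremophor diluted 1:3 in saline. Volume and %ΔT/ΔC were derived from caliper readings twice weekly. Occurrence of primary tumors and of axillary and bone metastases was scored (n = 7). Two-tailed t test.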

Mus musculus [3] = experiment: Analgesic activity in CD1 mouse neuropathic pain model assessed as reduction in paw licking time at 50 mg/kg, po administered 1 hr prior to formalin challenge in presence of paclitaxel; format: functional, organism-based; design: dose 50 mg/kg
Outline: (§2)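 CD1 male mice (34−40 g), free access to food and water, were given paclitaxel 6 mg/kg ip once in saline on day 0. On day 14 the test compound was given orally 1 h before formalin was injected into the hind paw. Time spent licking and biting the injected paw and leg was recorded at 0−5 and 35−40 min after formalin.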

[4] = Growth inhibition of human MSC cells after 48 hrs by SRB assay; format: cell-based
Outline: (§3)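 Cells grown in RPMI 1640 with 5% heat-inactivated FCS, 2 mM L-glutamine and antibiotics, 37 °C, 5% CO2. Seeded at 3500–30000 cells/well and left 24 h before dosing. DMSO solutions added at 10-fold dilutions from 100 to 0.01 μM for 48 h. Cells TCA-fixed and SRB-stained, absorbance read at 540 nm; GI50 derived against the time-zero plate.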

Mus musculus [5] = experiment: Analgesic activity in CD1 mouse neuropathic pain model assessed as reduction in paw licking time at 100 mg/kg, po administered 1 hr prior to formalin challenge in presence of paclitaxel; format: functional, organism-based; design: dose 100 mg/kg; outline: as §2
IGROV-1 [6] = experiment: Cell cycle arrest in human IGROV1 cells assessed as accumulation at >G2/M phase at 0.5 uM after 24 hrs using propidium iodide staining by FACS analysis (reference value: 21 %); format: functional; outline: as §1
BXPC-3 [7] = experiment: Induction of apoptosis in human BxPC3 cells assessed as late apoptosis at 50 uM using annexin V/7-AAD by FACS analysis (reference value: 9 %); format: functional
Outline: (§4)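 Cells plated 24 h before treatment, then exposed 24 h to 0.5, 5, 15 or 50 μM compound (final DMSO 0.5%); vehicle controls included. Cells scraped and stained with annexin V-FITC and 7-AAD for 15 min on ice in the dark. Flow cytometry with 488 nm excitation, 10,000 gated cells. Early apoptosis was annexin V+/7-AAD−, late was annexin V+/7-AAD+.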

PC-3 [8] = experiment: Induction of apoptosis in human PC3 cells assessed as early apoptosis at 0.5 uM using annexin V/7-AAD by FACS analysis (reference value: 5 %); format: functional
BXPC-3 [9] = experiment: Cell cycle arrest in human BxPC3 cells assessed as accumulation at S phase at 0.5 uM after 24 hrs using propidium iodide staining by FACS analysis (reference value: 33 %); format: functional; outline: as §1
IGROV-1 [10] = experiment: Induction of apoptosis in human IGROV1 cells assessed as cleaved caspase3 containing cells at 0.5 uM by antibody-based FACS analysis (reference value: 3.9 %); format: functional
PC-3 [11] = experiment: Induction of apoptosis in human PC3 cells assessed as total apoptotic death at 50 uM using annexin V/7-AAD by FACS analysis (reference value: 8 %); format: functional; outline: as §4
PC-3 [12] = experiment: Cell cycle arrest in human PC3 cells assessed as accumulation at >G2/M phase at 0.5 uM after 24 hrs using propidium iodide staining by FACS analysis (reference value: 6 %); format: functional
IGROV-1 [13] = experiment: Induction of apoptosis in human IGROV1 cells assessed as early apoptosis at 5 uM using annexin V/7-AAD by FACS analysis (reference value: 9 %); format: functional
BXPC-3 [14] = experiment: Induction of apoptosis in human BxPC3 cells assessed as total apoptotic death at 50 uM using annexin V/7-AAD by FACS analysis (reference value: 18 %); format: functional; outline: as §4
OVCAR-5 = experiment: Antitumor activity against human OVCAR5 cells xenografted in SCID mouse assessed as bone metastasis at 55 mg/kg, ip administered 5 consecutive days in a week for two cycles measured after 2 cycles relative to control; format: functional; conditions: OVCAR-5, ip, route intraperitoneal, read-out: TGI
Outline: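 SCID mice carried OVCAR5 xenografts (10^6 cells per inoculum), 16 mice (32 tumors) per group, with ip dosing in 5% Tween 80 from a tumor volume of about 100 mm3. Caliper volume was measured twice weekly and %ΔT/ΔC derived. At termination, primary tumors were weighed and secondary metastases were scored at axillary and bone sites (n = 7−8). Two-tailed t test.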

IGROV-1 [15] = experiment: Induction of apoptosis in human IGROV1 cells assessed as cleaved caspase3 containing cells at 50 uM by antibody-based FACS analysis (reference value: 3.9 %); format: functional
BXPC-3 [16] = experiment: Induction of apoptosis in human BxPC3 cells assessed as cleaved caspase3 containing cells at 5 uM by antibody-based FACS analysis (reference value: 8.2 %); format: functional
BXPC-3 [17] = experiment: Cell cycle arrest in human BxPC3 cells assessed as accumulation at G2 phase at 15 uM after 24 hrs using propidium iodide staining by FACS analysis (reference value: 12 %); format: functional; outline: as §1
BXPC-3 [18] = experiment: Cell cycle arrest in human BxPC3 cells assessed as accumulation at S phase at 5 uM after 24 hrs using propidium iodide staining by FACS analysis (reference value: 33 %); format: functional; outline: as §1
PC-3 [19] = experiment: Induction of apoptosis in human PC3 cells assessed as early apoptosis at 50 uM using annexin V/7-AAD by FACS analysis (reference value: 5 %); format: functional; outline: as §4
HUVEC = experiment: (§5) Growth inhibition of human HUVEC cells after 48 hrs by SRB assay; format: cell-based; conditions: huvec, 48 h; outline: as §3
[20] = as §5; format: cell-based; conditions: HUVEC cells; outline: as §3
PC-3 [21] = experiment: Cell cycle arrest in human PC3 cells assessed as accumulation at sub G1 phase at 0.5 uM after 24 hrs using propidium iodide staining by FACS analysis (reference value: 4 %); format: functional
BXPC-3 [22] = experiment: Induction of apoptosis in human BxPC3 cells assessed as early apoptosis at 0.5 uM using annexin V/7-AAD by FACS analysis (reference value: 9 %); format: functional
BXPC-3 [23] = experiment: Antitumor activity against human BxPC3 cells xenografted in SCID mouse assessed as tumor growth inhibition at 50 mg/kg, ip administered 3 consecutives days per week for one cycle relative to control; format: functional; conditions: BXPC-3, ip, route intraperitoneal, read-out: TGI

CN1CCN(CCCc2ccc(C(c3ccccc3)C34CC5CC(CC(C5)C3)C4)cc2)CC1 (stereo unspecified)
Activity (IGROV-1 [1]): 17% | Activity (PC-3 [2]): 43% | Activity (Mus musculus [3]): Active | TGI [4]: 30.9 µM | Activity (Mus musculus [5]): Active | Activity (IGROV-1 [6]): 20% | Activity (BXPC-3 [7]): 44% | Activity (PC-3 [8]): 3% | Activity (BXPC-3 [9]): 31% | Activity (IGROV-1 [10]): 4.2% | Activity (PC-3 [11]): 23% | Activity (PC-3 [12]): 7% | Activity (IGROV-1 [13]): 10% | Activity (BXPC-3 [14]): 46% | inhibition in vivo at 55 mg/kg (OVCAR-5): 25% | Activity (IGROV-1 [15]): 15.8% | Activity (BXPC-3 [16]): 4% | Activity (BXPC-3 [17]): 12% | Activity (BXPC-3 [18]): 23% | Activity (PC-3 [19]): 15% | LC50 (HUVEC): 8.62 µM | TGI (HUVEC): 5.8 µM | GI50 at 48 h [20]: 2.98 µM | Activity (PC-3 [21]): 4% | Activity (BXPC-3 [22]): 10% | inhibition in vivo at 50 mg/kg (BXPC-3 [23]): 41.6%
